Reference: paper PMC3149845 (The Journal of neuroscience : the official journal of the …, 2011)
Entries after “also recorded” stand apart in the source; their conditions may differ. Where two headings read alike, the source gives them in different places. Peptide text beside a SMILES is read from it.

Experiments:
hTas1R2/hTas1R3 = target: T1, hTas1R2/hTas1R3 (Homo sapiens, UniProt Q8TE23); assay: Ca2+ mobilization, wild type human sweet taste receptor; type: cell-based; conditions: for response in dose-response experiment: HEK293E cells with Gα16-gust44; for Bottom (B) of sigmoid dose-response fit / Top (T) of sigmoid dose-response fit: ΔF/F normalized to maximum response of hTas1R2/hTas1R3 to neotame
T1 sequence (Q8TE23 20-839): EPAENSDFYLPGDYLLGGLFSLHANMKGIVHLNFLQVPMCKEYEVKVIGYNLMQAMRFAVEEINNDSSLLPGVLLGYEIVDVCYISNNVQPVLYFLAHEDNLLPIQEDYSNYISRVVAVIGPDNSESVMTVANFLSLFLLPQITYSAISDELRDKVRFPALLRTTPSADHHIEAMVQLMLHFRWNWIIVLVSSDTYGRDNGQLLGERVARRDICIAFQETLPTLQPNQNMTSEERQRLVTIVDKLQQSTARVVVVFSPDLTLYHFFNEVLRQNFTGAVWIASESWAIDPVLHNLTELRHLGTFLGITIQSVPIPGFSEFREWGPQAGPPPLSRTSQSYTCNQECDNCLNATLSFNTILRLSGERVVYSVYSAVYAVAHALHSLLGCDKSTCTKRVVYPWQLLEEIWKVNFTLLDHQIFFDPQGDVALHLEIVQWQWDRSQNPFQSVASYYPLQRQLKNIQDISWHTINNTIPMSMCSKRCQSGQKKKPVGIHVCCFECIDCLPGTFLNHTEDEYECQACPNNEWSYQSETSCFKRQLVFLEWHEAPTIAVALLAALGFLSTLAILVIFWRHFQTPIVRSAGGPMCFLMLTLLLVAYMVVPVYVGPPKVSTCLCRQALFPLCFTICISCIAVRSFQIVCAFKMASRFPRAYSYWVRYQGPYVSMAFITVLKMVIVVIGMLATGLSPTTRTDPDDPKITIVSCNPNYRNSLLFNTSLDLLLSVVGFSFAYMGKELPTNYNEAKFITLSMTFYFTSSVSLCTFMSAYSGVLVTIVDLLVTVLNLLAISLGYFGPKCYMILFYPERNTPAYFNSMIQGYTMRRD
T1 sequence (Q7RTX0 21-852 partner): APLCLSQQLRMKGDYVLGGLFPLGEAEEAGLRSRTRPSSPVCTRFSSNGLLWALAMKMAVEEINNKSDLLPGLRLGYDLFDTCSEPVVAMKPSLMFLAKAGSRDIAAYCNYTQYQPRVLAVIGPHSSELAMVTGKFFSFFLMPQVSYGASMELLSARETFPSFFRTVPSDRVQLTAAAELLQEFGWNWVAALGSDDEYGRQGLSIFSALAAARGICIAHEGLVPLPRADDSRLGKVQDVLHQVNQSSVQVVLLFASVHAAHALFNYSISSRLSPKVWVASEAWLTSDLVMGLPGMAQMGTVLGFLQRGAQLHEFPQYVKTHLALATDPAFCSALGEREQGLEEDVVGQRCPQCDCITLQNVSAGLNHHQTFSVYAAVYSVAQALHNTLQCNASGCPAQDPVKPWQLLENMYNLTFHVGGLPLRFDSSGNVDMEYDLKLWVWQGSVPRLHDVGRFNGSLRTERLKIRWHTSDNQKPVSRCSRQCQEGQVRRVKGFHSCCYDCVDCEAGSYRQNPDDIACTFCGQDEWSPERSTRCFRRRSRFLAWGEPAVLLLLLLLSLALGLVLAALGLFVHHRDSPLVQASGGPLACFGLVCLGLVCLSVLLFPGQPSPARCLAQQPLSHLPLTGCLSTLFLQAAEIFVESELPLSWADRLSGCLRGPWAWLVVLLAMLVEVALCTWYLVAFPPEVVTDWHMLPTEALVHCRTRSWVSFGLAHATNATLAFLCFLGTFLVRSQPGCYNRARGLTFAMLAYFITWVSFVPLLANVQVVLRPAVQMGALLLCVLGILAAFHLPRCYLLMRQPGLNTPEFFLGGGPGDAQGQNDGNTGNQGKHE
In short: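 HEK293E cells (Opti-MEM, 5% FBS, 37°C) were seeded at 50,000/well and cotransfected with Tas1R plasmids and Gα16-gust44 (0.06 μg each per well). Medium changed at 20 h; assayed 24 h later after 1 h loading with 3 μm Fluo-4 AM in HBSS/20 mm HEPES. Fluorescence (ex 488/em 525 nm) read 2 s apart; tastant added at 30 s, 150 s further. Peak ΔF/F sigmoid-fitted; three independent experiments.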

hTas1R2/smTas1R3 = target: T2, hTas1R2/smTas1R3 (Homo sapiens, UniProt Q8TE23); assay: Ca2+ mobilization, mismatched receptor; type: cell-based, human/squirrel monkey; conditions: aspartame 10mM, neotame 1mM, sucralose 2 mM, D-tryptophan 5mM, sucrose 150mM; vs control / wild type human receptor
T2 sequence (Q8TE23 20-839): T1 sequence (Q8TE23 20-839)
In short: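 Transfected HEK293E cells (50,000/well; 0.06 μg Tas1R plasmid and 0.06 μg Gα16-gust44 per well) were medium-changed at 20 h, then loaded after 24 h with 3 μM Fluo-4 AM in HBSS/20 mM HEPES for 1 h. Tastant added 30 s into scan; fluorescence (ex 488/em 525 nm) read every 2 s for 150 s. ΔF/F normalized to the hTas1R2/hTas1R3 sucralose response; three independent experiments; unpaired t test.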

[1] = target: hTas1R2:S40T/V66L/I67S/D142E+hTas1R3 (Homo sapiens, UniProt Q8TE23, D142E/I67S/S40T/V66L); assay: Ca2+ mobilization, mutated human receptor; type: cell-based; conditions: aspartame 10mM, neotame 1mM, sucralose 2 mM; compared with hTas1R2/hTas1R3
hTas1R2:S40T/V66L/I67S/D142E+hTas1R3, sequence (Q8TE23 20-839 S40T/V66L/I67S/D142E, one chain of several): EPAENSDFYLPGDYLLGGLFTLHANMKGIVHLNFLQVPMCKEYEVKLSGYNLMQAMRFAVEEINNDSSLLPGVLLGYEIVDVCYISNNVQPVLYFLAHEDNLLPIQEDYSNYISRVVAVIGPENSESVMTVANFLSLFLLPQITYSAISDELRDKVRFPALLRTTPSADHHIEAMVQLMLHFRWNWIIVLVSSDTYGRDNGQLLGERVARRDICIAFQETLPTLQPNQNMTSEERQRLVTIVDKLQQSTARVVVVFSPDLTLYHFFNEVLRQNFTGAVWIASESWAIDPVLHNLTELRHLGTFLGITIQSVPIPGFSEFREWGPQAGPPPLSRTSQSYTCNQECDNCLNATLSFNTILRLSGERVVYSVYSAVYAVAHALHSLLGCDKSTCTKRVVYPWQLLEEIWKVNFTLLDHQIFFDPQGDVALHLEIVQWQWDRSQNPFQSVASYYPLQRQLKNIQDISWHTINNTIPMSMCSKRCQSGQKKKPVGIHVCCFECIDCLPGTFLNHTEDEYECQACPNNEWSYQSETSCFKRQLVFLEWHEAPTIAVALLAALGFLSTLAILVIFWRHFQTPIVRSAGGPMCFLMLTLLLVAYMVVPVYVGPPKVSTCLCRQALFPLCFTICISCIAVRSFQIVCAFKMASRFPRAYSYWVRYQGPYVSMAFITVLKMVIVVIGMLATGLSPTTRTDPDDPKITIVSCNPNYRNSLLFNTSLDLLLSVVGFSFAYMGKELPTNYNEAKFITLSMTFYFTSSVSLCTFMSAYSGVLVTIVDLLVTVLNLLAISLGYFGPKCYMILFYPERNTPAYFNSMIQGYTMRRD
In short: (§1)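 HEK293E cells grown at 37°C in Opti-MEM with 5% FBS and seeded at 50,000/well. Cells co-lipofected with Tas1R plasmids and Gα16-gust44 (0.06 μg each per well); medium changed at 20 h, assayed 24 h later. Cells loaded 1 h with Fluo-4 AM in HEPES-buffered HBSS. Tastant added at 30 s; fluorescence (ex 488/em 525 nm) read every 2 s for 150 s more. ΔF/F normalised to human receptor maximal sucralose response; mean ± SEM, three independent experiments.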

hTas1R2:I67S+hTas1R3 = hTas1R2:I67S+hTas1R3 (Homo sapiens, UniProt Q8TE23, I67S); assay: Ca2+ mobilization, mutated human receptor; type: cell-based; conditions: aspartame 10mM, neotame 1mM, sucralose 2 mM; compared with hTas1R2/hTas1R3
hTas1R2:I67S+hTas1R3, sequence (Q8TE23 20-839 I67S, one chain of several): as the sequence (Q8TE23 20-839 S40T/V66L/I67S/D142E, one chain of several) above, with T21S, L47V, E123D counted along it
In short: as §1

[2] = target: smTas1R2:T40S/E142D+smTas1R3 (Saimiri sciureus, UniProt A3QP08, E142D/T40S); assay: Ca2+ mobilization, mutated squirrel monkey receptor; type: cell-based, squirrel monkey (Saimiri sciureus); conditions: for response in dose-response experiment: versus smTas1R2+smTas1R3
smTas1R2:T40S/E142D+smTas1R3, sequence (A3QP08 20-834 T40S/E142D): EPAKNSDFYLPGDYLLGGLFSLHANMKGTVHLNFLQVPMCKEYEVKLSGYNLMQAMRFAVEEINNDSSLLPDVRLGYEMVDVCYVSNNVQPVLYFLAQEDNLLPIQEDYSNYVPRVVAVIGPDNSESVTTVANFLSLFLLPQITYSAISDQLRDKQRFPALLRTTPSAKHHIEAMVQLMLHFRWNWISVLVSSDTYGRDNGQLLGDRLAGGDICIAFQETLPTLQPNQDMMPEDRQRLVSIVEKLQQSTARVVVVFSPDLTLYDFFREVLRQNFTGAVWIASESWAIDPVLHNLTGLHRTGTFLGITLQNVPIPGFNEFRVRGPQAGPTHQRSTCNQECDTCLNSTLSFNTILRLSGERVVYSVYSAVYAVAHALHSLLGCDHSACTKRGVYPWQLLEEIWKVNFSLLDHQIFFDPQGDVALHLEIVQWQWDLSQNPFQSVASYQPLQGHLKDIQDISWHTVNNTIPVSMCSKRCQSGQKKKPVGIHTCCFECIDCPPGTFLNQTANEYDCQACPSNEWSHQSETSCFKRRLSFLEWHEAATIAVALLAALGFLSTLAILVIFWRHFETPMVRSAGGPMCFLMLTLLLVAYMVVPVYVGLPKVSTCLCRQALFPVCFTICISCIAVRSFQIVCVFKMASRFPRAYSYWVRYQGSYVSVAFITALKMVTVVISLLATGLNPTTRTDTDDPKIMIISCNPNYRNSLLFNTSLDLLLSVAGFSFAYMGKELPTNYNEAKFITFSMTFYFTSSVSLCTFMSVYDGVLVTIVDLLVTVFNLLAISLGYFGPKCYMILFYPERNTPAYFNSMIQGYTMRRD

[3] = ΔF/F normalized to maximum response of hTas1R2/hTas1R3 to neotame

Structure (SMILES)	response in dose-response experiment (hTas1R2/hTas1R3)	Bottom (B) of sigmoid dose-response fit (hTas1R2/hTas1R3)	Top (T) of sigmoid dose-response fit (hTas1R2/hTas1R3)	calcium response to sweetener (hTas1R2/smTas1R3)	calcium response to sweetener [1]	calcium response to sweetener (hTas1R2:I67S+hTas1R3)	EC50 ([2]; HEK293E cells with Gα16-gust44, dose-response, calcium mobilization)	response in dose-response experiment ([2]; dose-response)	Top (T) of sigmoid dose-response fit [2, 3]	EC50 (hTas1R2/hTas1R3)	EC50 [2]	Bottom (B) of sigmoid dose-response fit [2, 3]
COC(=O)[C@H](Cc1ccccc1)NC(=O)[C@H](CC(=O)O)NCCC(C)(C)C [neotame]	good response	−165.1	92.82	able to respond	greatly impaired	slightly reduced response	2100 µM	good responses	69.46			
OC[C@H]1O[C@H](O[C@]2(CCl)O[C@H](CCl)[C@@H](O)[C@@H]2O)[C@H](O)[C@@H](O)[C@H]1Cl [sucralose]				reduced responses								
COC(=O)[C@H](Cc1ccccc1)NC(=O)[C@@H](N)CC(=O)O [aspartame, L-α-aspartly-L-phenylalanine methyl ester] (H-Asp-Phe-OMe)	good response	7.074	73.32	able to respond; also recorded: reduced responses	greatly impaired	mild phenotype		good response	42.4	5000 µM	1400 µM	−3.314
